Source: PubChem
TRPC4 agonist: activators of mouse TRPC4 channel | Q9QUQ5 | HEK293 TRPC4beta/mu-opioid, Fluo4 calcium fluorescence; active compounds read high | B-score at 10 µM | hit rate 0.49% among 310,000;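 active = B-score above 5 SD of library B-scores, and initial fluorescence ratio not above library mean plus 5 SD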;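 note: positive B-score marks a calcium rise read as TRPC4 activation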
Target sequence (Q9QUQ5 whole entry, looked up): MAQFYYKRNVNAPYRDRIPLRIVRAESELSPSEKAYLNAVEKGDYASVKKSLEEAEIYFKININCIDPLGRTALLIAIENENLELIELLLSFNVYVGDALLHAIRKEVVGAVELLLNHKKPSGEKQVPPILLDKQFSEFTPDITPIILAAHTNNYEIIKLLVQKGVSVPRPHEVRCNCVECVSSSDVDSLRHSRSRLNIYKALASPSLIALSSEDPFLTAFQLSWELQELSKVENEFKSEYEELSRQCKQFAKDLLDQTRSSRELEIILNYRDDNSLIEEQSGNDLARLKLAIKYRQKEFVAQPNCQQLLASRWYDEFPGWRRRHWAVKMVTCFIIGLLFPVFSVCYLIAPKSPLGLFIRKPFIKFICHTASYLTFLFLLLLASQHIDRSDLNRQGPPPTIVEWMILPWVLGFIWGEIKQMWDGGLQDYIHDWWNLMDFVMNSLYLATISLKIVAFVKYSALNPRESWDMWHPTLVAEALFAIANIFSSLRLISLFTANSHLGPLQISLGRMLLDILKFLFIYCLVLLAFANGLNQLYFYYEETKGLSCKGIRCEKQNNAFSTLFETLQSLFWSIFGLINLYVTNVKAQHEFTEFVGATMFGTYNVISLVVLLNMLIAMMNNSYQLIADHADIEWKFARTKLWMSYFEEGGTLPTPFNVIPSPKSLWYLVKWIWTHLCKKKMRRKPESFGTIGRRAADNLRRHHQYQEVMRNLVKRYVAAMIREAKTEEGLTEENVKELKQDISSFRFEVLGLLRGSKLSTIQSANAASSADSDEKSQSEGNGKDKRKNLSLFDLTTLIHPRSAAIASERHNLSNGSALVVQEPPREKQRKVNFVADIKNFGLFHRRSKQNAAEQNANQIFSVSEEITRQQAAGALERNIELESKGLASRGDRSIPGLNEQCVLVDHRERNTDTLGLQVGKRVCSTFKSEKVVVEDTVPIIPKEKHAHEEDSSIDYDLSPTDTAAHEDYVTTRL
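system = HEK293 cells stably co-expressing mouse TRPC4beta and mu-opioid receptor | schedule = Fluo4 dye loading 45 min at room temperature, 110 s recording | measure = B-scored integrated calcium fluorescence ratio | signal = Fluo4 calcium-sensitive dye fluorescence, kinetic, 1 Hz baseline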
TRPC6 activator: activators of mouse TRPC6 channel | B-score at 10 µM | hit rate 0.13% among 310,000 | Q61143 | HEK293-TRPC6 membrane potential dye fluorescence; active compounds read high;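 active = B-score of the integrated fluorescence ratio above library mean plus 3 SD, and starting fluorescence ratio within library mean plus 5 SD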;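 note: higher score means more depolarization so channel activation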
CR mimetic SO: yeast age-related superoxide inhibition as caloric restriction mimetic; hit rate 0.18% among 330,000; superoxide response (% of plate mean), % at 10 µM; AID 2690; S. cerevisiae aged cells, superoxide DHE fluorescence; active compounds read low;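 active = superoxide response under a set limit, about three screen SD below normal, cut at about 65% in these data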;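 note: yeast aged for seven days with compound at 30 °C before DHE staining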
TRPC4 potent: TRPC4 (mouse) allosteric potentiation; Q9QUQ5; HEK293 TRPC4beta/mu-opioid, DAMGO EC20, Fluo-4 Ca2+ flux; active compounds read high; B-score at 10 µM; hit rate 0.42% among 310,000;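 active = B-score of calcium response area above 5 SD of library B-scores, with initial fluorescence ratio within 5 SD of library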
TRPC4 inh: TRPC4 (mouse) channel inhibition. Q9QUQ5. HEK293 TRPC4beta/mu-opioid, DAMGO-evoked Fluo4 calcium flux; active compounds read low. B-score at 10 µM. hit rate 0.39% among 300,000. AID 2247;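 active = B-score over 3 SD under the library average, no early fluorescence shift, positive overall ratio signal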
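Test system – stable TRPC4beta/mu-opioid receptor HEK293 cells · Probe or stimulus – DAMGO, a submaximal dose followed by a maximal one · Dosing – one concentration per compound · Signal – Fluo4 calcium fluorescence by kinetic imaging, 5 s 1 Hz baseline · Evaluation – per-well B score of integrated baseline-normalized Fluo4 ratio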
TRPC6 inh: blocks the mouse TRPC6 cation channel | Q61143 | HEK293-TRPC6, membrane potential dye, ACh-evoked depolarization; active compounds read low | B-score at 10 µM | hit rate 1.1% among 310,000 | AID 2553;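 active = B-score under library mean minus 3 SD, initial fluorescence not abnormally high, positive integrated signal ratio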;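 note: B-score derived from integrated fluorescence ratio over the kinetic read; more negative B-score means stronger inhibition of depolarization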
Superoxide pick: confirmation of caloric restriction mimetics inhibiting yeast age-related superoxide; superoxide response (% of plate), % at 10 µM; S. cerevisiae aging, superoxide DHE fluorescence; active compounds read low; shares compounds with CR mimetic SO; hit rate 1% among 850;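 active = superoxide signal below 65% of the plate average of sample wells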;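 note: cells aged with compound for 7 days at 30 degrees C before staining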
DHE counter: compound alters DHE oxidation or fluorescence in yeast | shares compounds with CR mimetic SO | S. cerevisiae BY4741, flow cytometry; active compounds read low | fluorescence response, % at 10 µM | 850 tested, under 10 active | AID 435000;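 active = fluorescence response below 15%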;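 note: lower means stronger quenching of DHE signal or ROS scavenging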
Numbers stand for hits; . = inactive; / = not tested or not shown. An excerpt weighted towards active compounds, which were near 2.3% of everything screened.

SMILES	TRPC4 agonist	TRPC6 activator	CR mimetic SO	TRPC4 potent	TRPC4 inh	TRPC6 inh	Superoxide pick	DHE counter
C=CCOC(=O)C1=C[C@H](c2ccc(C(F)(F)F)cc2)C[C@H](OCCCCO)O1	.	.	/	.	.	.	/	/
CCSc1nc(O)cc(=O)[nH]1	.	.	.	.	.	.	/	/
Cc1cc(C)nc(CCNC(=O)C2CCC(=O)N(Cc3ccccc3F)C2)n1 (stereo not given)	.	.	65	.	.	.	.	.
Cc1cc([N+](=O)[O-])nn1Cc1ccc(C(=O)N/N=C/c2ccc(F)cc2)cc1	.	.	.	.	.	.	/	/
COc1ccc(-c2ccc(=O)n(Cc3cccc(Cl)c3)n2)cc1	.	.	55	.	.	.	.	.
COc1ccc(N2CCN(C(=O)c3cccnc3)CC2)c([N+](=O)[O-])c1	.	.	.	.	.	.	.	.
O=C(CCCOc1ccccc1)Nc1ccc(Cl)cn1	.	.	58	.	.	.	.	.
COc1ccc2[nH]c(=O)c(CN(CCCN3CCOCC3)C(=O)NCc3ccccc3)cc2c1	.	.	.	.	.	.	/	/
FC(F)(F)c1nc2cc3nc4ccccc4[nH]c3cc2n1	.	.	56	.	.	.	55	.
COc1cc(C(=O)NCCC(=O)NCCCN2CCCCC2C)cc(OC)c1OC (stereo not given)	.	.	62	.	.	.	.	.
CCOC(=O)c1sc(=NC(=O)COc2ccc(Cl)cc2)n(C)c1C	.	.	.	.	.	.	/	/
Cc1cnc(C(=O)NNC(=O)c2ccc(Br)cc2)cn1	.	.	.	.	.	.	/	/
Cc1cc(C(=O)NNc2ccc(F)cc2)no1	.	.	.	.	.	.	/	/
COc1ccc(/C=N/NC(=O)CCN2CCN(c3ccccc3)CC2)c(OC)c1OC	.	.	62	.	.	.	.	.
CCN1CC2=C(OC(N)=C(C#N)C2c2ccccc2)/C(=C\c2ccccc2)C1 (stereo not given)	.	.	.	.	.	.	/	/
Cc1ccc(N=C2NC(=O)/C(=C/c3cccs3)S2)cc1C	.	.	59	.	.	.	.	.
C=CCSc1nnc(-c2ccc([N+](=O)[O-])cc2)o1	.	.	64	.	.	.	.	.
c1ccc(Sc2ncnc3ccccc23)cc1	.	.	.	.	.	.	/	/
COC(=O)C1C(=O)C=C(Nc2ccc(F)cc2)CC1c1ccc(OC)cc1 (stereo not given)	.	.	65	.	.	.	.	.
O=C(NCCN1CCCCC1)c1ccc(Oc2cc(Cl)cc(Cl)c2)o1	.	.	.	.	.	.	/	/
CNC(=O)COC(=O)Cc1ccc(Cl)cc1	.	.	.	.	.	.	/	/
Cc1ccc(-c2nc3ccccc3c(=O)n2O)cc1	.	.	59	.	.	.	.	.
COc1ccccc1C1NC(c2ccccc2OC)C(C)C(=O)C1C (stereo not given)	.	.	.	.	.	.	/	/
NS(=O)(=O)c1ccc(CCNC(=O)CNC(=O)COc2ccccc2)cc1	.	.	55	.	.	.	.	.
C[C@@H](C(=O)OCC(=O)NCCc1ccc(S(N)(=O)=O)cc1)N1C(=O)C2CCCCC2C1=O (stereo not given in full)	.	.	65	.	.	.	.	.
SMILES	TRPC4 agonist	TRPC6 activator	CR mimetic SO	TRPC4 potent	TRPC4 inh	TRPC6 inh	Superoxide pick	DHE counter
COc1nc(NCCO)nc(Nc2ccccc2F)n1	.	.	.	.	.	.	/	/
CC1(C)CC(NCc2cccc([N+](=O)[O-])c2)CC(C)(C)N1	.	.	62	.	.	.	.	.
CCCNS(=O)(=O)c1ccc(NC(=O)c2cccnc2)cc1	.	.	58	.	.	.	.	.
CCN(CC)C(=O)Cn1nc(-c2ccncc2)nc1SCC(=O)Nc1ccc(OC)cc1	.	.	.	.	.	.	/	/
O=C(CN(c1ccc2c(c1)OCCO2)S(=O)(=O)c1ccccc1)NCc1ccc(Cl)cc1	.	.	62	.	.	.	.	.
O=C(Cc1ccccc1)NCc1ccncc1	.	.	57	.	.	.	.	.
Cc1ccc(-n2c(C)cc(C)c(C#N)c2=O)cc1C	.	.	62	.	.	.	.	.
O=C(NC(=S)NNC(=O)c1cnccn1)c1ccc(Cl)cc1	.	.	53	.	.	.	.	.
COc1ccccc1OCCC(=O)OCC(=O)Nc1ccc2c(c1)OCCO2	/	/	.	/	/	/	/	/
O=C(Nc1ccc(Cl)cc1[N+](=O)[O-])c1ccc2c(c1)OCCO2	.	.	.	.	.	.	/	/
Cc1cc(-c2ccc(Cl)cc2Cl)c(C#N)c(=O)[nH]1	.	.	.	.	.	.	/	/
FC(F)(F)c1ccc(Cl)c(NC(=S)N/N=C/c2ccccc2Cl)c1	.	.	.	.	.	.	/	/
CC(C)CC(=O)Nc1ccc2ccccc2c1	.	.	.	.	.	.	/	/
COc1ccc([C@@H]2[C@@H](C(=O)C(C)(C)C)N3N=Cc4ccccc4[C@@H]3C23C(=O)OC(C)(C)OC3=O)cc1OC	.	.	.	.	.	.	/	/
COc1ccc2c3c(cccc13)N(C)N=C2C	.	.	59	.	.	.	.	.
Cc1ccc(OC(=O)c2ccc(C)c(C)c2)cn1	.	.	.	.	.	.	/	/
COc1ccccc1C1=NN(C(=O)c2ccccc2)C(c2ccc(Br)cc2)C1 (stereo not given)	.	.	60	.	.	.	.	.
c1cncc(-c2nc(NCCCn3ccnc3)c3ccccc3n2)c1	.	.	.	.	.	.	/	/
CC(C)OCCCNc1ncnc2c1cnn2-c1ccccc1	.	.	.	.	.	.	/	/
CC(=O)Nc1ccc(Nc2nnc(-c3ccc(C)c(S(N)(=O)=O)c3)c3ccccc23)cc1	.	.	.	.	.	.	.	.
Cc1ncc(CO)c(/C=N/NC(=S)Nc2ccc(Cl)c(Cl)c2)c1O	.	.	.	.	.	.	/	/
COc1ccc2nc(Nc3nc(C)c(CCC(C)C)c(=O)[nH]3)nc(C)c2c1	.	.	65	.	.	.	.	.
Cc1nc2sc(C(c3cccc(F)c3)N3CCN(C(=O)c4ccco4)CC3)c(O)n2n1 (stereo not given)	.	.	.	.	.	.	/	/
CCC(=O)N1CCc2cc(S(=O)(=O)NCCC(=O)N3CCN(c4ccccc4)CC3)ccc21	.	.	.	.	.	.	/	/
Cc1cc(OCc2n[nH]c(=S)n2-c2ccccc2)ccc1Cl	.	.	.	.	.	.	/	/
